# Screens deposited in PubChem BioAssay by Johns Hopkins Ion Channel Center.
# An excerpt weighted towards active compounds, which were near 3.5% of everything screened.
# MrgX1 PAM: human MrgX1 positive allosteric modulation, primary screen; Q96LB2; MrgX1-HEK293, Fluo-4 calcium flux, FDSS; hits give high values; B-score at 10 µM; 310,000 compounds, 0.63% hits;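 active means plate-corrected calcium response at least 3 library SD above typical, normal starting fluorescence, not activating the receptor alone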;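 further: compound read alongside a low EC10 to EC30 dose of BAM8-22 agonist; peak minus trough fluorescence over baseline measured at the second addition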
# Target sequence (Q96LB2 whole entry, looked up): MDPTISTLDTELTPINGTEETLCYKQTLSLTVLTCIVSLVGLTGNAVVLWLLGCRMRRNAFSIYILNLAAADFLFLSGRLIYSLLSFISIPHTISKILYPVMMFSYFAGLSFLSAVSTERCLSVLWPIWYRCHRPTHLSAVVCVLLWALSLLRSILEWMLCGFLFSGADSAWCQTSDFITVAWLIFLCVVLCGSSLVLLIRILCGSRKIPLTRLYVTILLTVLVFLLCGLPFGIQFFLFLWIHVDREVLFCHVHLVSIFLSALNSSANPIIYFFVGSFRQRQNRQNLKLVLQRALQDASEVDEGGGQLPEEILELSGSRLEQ
# MrgX1 ag: human MrgX1 receptor agonism, primary screen | MrgX1-HEK293 cells, Fluo-4 calcium fluorescence, agonist mode; hits give high values | B-score at 10 µM | Q96LB2 | 310,000 compounds, 0.44% hits;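 active means calcium response B-score plate-corrected fluorescence ratio at least 3 library SD, with starting fluorescence B-score inside 5 SD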
#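 System – MrgX1-expressing HEK293 cells · Incubation – cells plated overnight, dye loaded 0.5 h 37 °C, 0.5 h room temperature · Technique – kinetic Fluo-4 NW fluorescence of intracellular calcium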
# RGS4 block: human RGS4 inhibition | B-score at 10 µM | P49798 | AID 463165 | HEK293 M3R/RGS4 inducible, Fluo-4 calcium flux; hits give high values; triggered by carbachol at its EC20 | 310,000 compounds, 0.45% hits;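 active means B-score, a plate-corrected calcium signal, over three deviations above library mean, with baseline fluorescence within five deviations of library mean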;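 further: RGS4 expression induced by doxycycline in cells with stable M3 receptor; B-score is computed from the integrated fluorescence ratio over baseline after carbachol; higher B-score means a larger calcium signal and so more RGS4 inhibition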
# MrgX1 antagonist: blocks BAM8-22 activation of human MrgX1 receptor. Q96LB2. MRGX1-HEK293 calcium flux, Fluo-4, BAM8-22 antagonism; hits give low values. B-score at 10 µM. 310,000 compounds, 1.3% hits. AID 588676;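 active means calcium-response B-score plate-corrected more than 3 library SD below zero, starting fluorescence within 5 deviations, no agonist response on first addition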;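 further: peak minus trough fluorescence over baseline after final BAM8-22 challenge near maximal dose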
# RGS4 pot: potentiators or activators of RGS4 | HEK293 M3R/inducible RGS4, carbachol calcium flux Fluo4; hits give low values | B-score at 10 µM | 310,000 compounds, 0.92% hits;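 active means B-score of the integrated calcium signal more than 4 SD below the library mean, with starting fluorescence not abnormally high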;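 further: negative B-score means reduced calcium response which marks RGS4 activation or potentiation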
#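 test system = M3R-expressing HEK293 line, RGS4 induced by doxycycline | probe or stimulus = carbachol at ECmax as muscarinic agonist stimulus | timing = dye loading 30 min 37 °C, buffer rest 30 min RT | signal = calcium dye Fluo4 fluorescence | evaluation = B score from integrated fluorescence ratio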
# Starred values were filed as active, the others as inactive; i = inactive; nt = not tested or not shown.
SMILES,MrgX1 PAM,MrgX1 ag,RGS4 block,MrgX1 antagonist,RGS4 pot
COc1ccc([N+](=O)[O-])cc1NC(=O)C1(c2ccccc2)CCOCC1,8.7*,i,i,i,i
Cc1ccc(-c2csc(NC(=O)CSc3nnc4c(n3)[nH]c3ccccc34)n2)cc1,i,i,nt,i,nt
CCCN1C(=O)c2cc(C(=O)Nc3ccccc3OC)ccc2C1Nc1ccccc1OC (stereo unspecified),i,i,i,i,-7.2*
CCC(Oc1ccc(C)cc1)C(=O)Nc1ccccc1C(=O)N1CCOCC1 (stereo unspecified),i,i,i,i,i
OCOCCCn1c(C2CCCN2c2nc(-c3ccc(F)cc3)cs2)nc2cc(Cl)c(N3CCCCC3)cc21 (stereo unspecified),i,i,i,i,i
CCC1=C(OC(=O)N(CC)CC)N2C(=O)OC(=NCC3CC3)[C@]2(Cc2ccccc2)[C@H]2C1=CC[C@H]1C(=O)NC(=O)[C@H]12,i,i,i,-8.1*,i
COc1cc(C(=O)NC(=S)NNC(=O)c2ccc3c(c2)OCO3)cc(OC)c1OC,i,60*,i,i,i
COc1cc(NC(=O)CN(C)CCOc2ccccc2)c(C)cc1[N+](=O)[O-],i,i,i,i,i
Cc1cc(=O)[nH]c(N/N=C/c2ccc(C)o2)n1,i,i,i,-6.6*,i
COc1cc(OC)c(NC(=S)Nc2cc(Cl)cc(Cl)c2)cc1Cl,i,i,i,-4.7*,i
CCCCCc1ccc(OCCCC[n+]2cccc(C)c2)c(CCCCC)c1,i,i,i,i,-8.7*
S=c1[nH]nc(-c2cccnc2)n1/N=C/C=C/c1ccccc1,i,i,i,i,i
Cc1cc(C)c2nc(N3CCC(C(=O)NCCCN4CCCCC4)CC3)sc2c1,i,i,i,i,-7.9*
Cc1ccc(S(=O)(=O)C2(C(=O)NC3CCCC3)CC2)cc1,i,i,i,i,i
Cc1ccc2c(C(=O)CN3CCOCC3)c(C)[nH]c2c1,i,i,i,i,i
CCN(CC)c1ccc2cc(/C(N)=N/NC(=O)c3cccs3)c(=O)oc2c1,27*,i,i,i,i
Cc1sc2nc(-c3cccs3)oc(=O)c2c1C,i,i,i,i,i
N#Cc1ccsc1NC(=O)c1ccc(Cl)c([N+](=O)[O-])c1,i,i,i,-4.9*,i
Cc1ccc(C)c(N2CCN(c3ncccc3[N+](=O)[O-])CC2)c1,i,i,i,i,i
CCC(=O)OC1(C)C(=O)C=C2C=C(CCCCNC(=O)OC(C)(C)C)OC=C2C1=O (stereo unspecified),i,i,i,i,i
O=C(CSc1nnc(NC2CCCCC2)s1)Nc1ccc2c(c1)C(=O)c1ccccc1C2=O,i,i,i,i,i
CCc1cc(=O)oc2c(CNCc3c(F)cccc3Cl)c(O)ccc12,i,i,i,i,i
Nc1ccc(C(=O)Nc2nccs2)cc1,i,i,i,i,i
COc1ccc(CN2CCC(CO)(Cc3ccccc3C(F)(F)F)CC2)c(F)c1,i,i,i,i,-7.1*
COc1cccc2c1C(=O)C=C(C)C2=O,i,i,i,-7.7*,-7.1*
CSCC[C@H](NC(=O)Cc1c(C)c2c(cc(C)c3c(C)coc32)oc1=O)C(=O)O,i,i,i,i,i
